Our source for the inhibition and IC50 values is ChEMBL document CHEMBL4177693, “Design, synthesis, and biological evaluation of thieno[2,3-d]pyrimidine derivatives as novel dual c-Met and VEGFR-2 kinase inhibitors” (Bioorg Med Chem, 2017).

The subject of one test is BaF3. The test can be described thus: Antiproliferative activity against mouse BAF3 cells harboring […] at 1 uM after 72 hrs by CCK-8 assay relative to control. The class given is functional. As to conditions: BaF3, 72 h. In short, it runs like this:
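Murine BaF3 cells expressing TPR-Met (c-Met-dependent) were plated in RPMI 1640 with 10% FBS. Serial compound dilutions or 0.1% DMSO were added the following day, and cells were incubated a further 72 h before CCK-8 read-out. IC50 was fitted by nonlinear regression; single-point percent inhibition was tested at 1 μM.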
(Formazan colour is commonly taken as a measure of viable cells.)

The subject of test [1] is HUVEC. As to the kind of experiment: Antiproliferative activity against human VEGF-stimulated HUVEC cells at 1 uM after 120 hrs by CCK-8 assay relative to control. The class given is functional. In short, it runs like this:
(§1)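 HUVECs were plated in human endothelial serum-free medium. The next day, serial dilutions of compound or 0.1% DMSO vehicle were added, with 60 ng/mL recombinant human VEGF to drive proliferation for 120 h. Viability was read by CCK-8. IC50 came from nonlinear regression; percent inhibition was also scored at a single 1 μM concentration.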

Test [2] concerns HUVEC. As to the kind of experiment: Antiproliferative activity against human VEGF-stimulated HUVEC after 120 hrs by CCK-8 assay. The class given is functional, cell-based. In short, it runs like this:
as §1

In the case of `Cc1c(C(=O)N2CCCCC2)sc2ncnc(Oc3ccc(NC(=O)C4(C(=O)Nc5ccc(F)cc5)CC4)cc3F)c12`, the inhibition (as a rule, the share of the control response that was lost under treatment) at 1 µM came to 20.3% in the test with BaF3 and 10.5% in the test with HUVEC [1].

For the molecule `Cc1c(C(=O)OCc2ccccc2)sc2ncnc(Oc3ccc(NC(=O)C4(C(=O)Nc5ccc(F)cc5)CC4)cc3F)c12`, the results for the inhibition at 1 µM with BaF3 and with HUVEC [1] were 10.5% and 6.17%, respectively.

Take `Cc1c(C(=O)N(C)C)sc2ncnc(Oc3ccc(NC(=O)C4(C(=O)Nc5ccc(F)cc5)CC4)cc3F)c12`: the inhibition at 1 µM in the test on BaF3 came out at 60%; with HUVEC [1] it was 24.4%.

In the case of `Cc1c(C(=O)NCCCN2CCOCC2)sc2ncnc(Oc3ccc(NC(=O)C4(C(=O)Nc5ccc(F)cc5)CC4)cc3F)c12`, the results for the inhibition at 1 µM in the test on BaF3 and in the test with HUVEC [1] were 92.8% and 61.3%, respectively. Further, the IC50 (commonly the concentration needed to halve the response being measured) with HUVEC [2] was found to be 153 nM.

Regarding `Cc1c(C(=O)NCCN2CCOCC2)sc2ncnc(Oc3ccc(NC(=O)C4(C(=O)Nc5ccc(F)cc5)CC4)cc3F)c12`, the inhibition at 1 µM was found to be 95.4% in the test with BaF3 and 73.6% in the test on HUVEC [1]. Moreover, 89 nM corresponded to half-maximal inhibition with HUVEC [2] (IC50).

For `Cc1c(C(=O)NCCC(C)C)sc2ncnc(Oc3ccc(NC(=O)C4(C(=O)Nc5ccc(F)cc5)CC4)cc3F)c12`, the inhibition at 1 µM in the test with BaF3 was determined as 86.6%; in the test on HUVEC [1], 27.5%.

As to `CC(=O)N1CCN(C(=O)c2sc3ncnc(Oc4ccc(NC(=O)C5(C(=O)Nc6ccc(F)cc6)CC5)cc4F)c3c2C)CC1`, the values for the inhibition at 1 µM in the test with BaF3 and with HUVEC [1] were 61% and 23.8%, respectively.

Consider `Cc1c(C(=O)Nc2ccc(F)cc2)sc2ncnc(Oc3ccc(NC(=O)C4(C(=O)Nc5ccc(F)cc5)CC4)cc3F)c12`, for which the inhibition at 1 µM in the test with BaF3 was found to be 26.7%; in the test with HUVEC [1], 32.9%.

Consider `Cc1c(C(=O)N2CCSCC2)sc2ncnc(Oc3ccc(NC(=O)C4(C(=O)Nc5ccc(F)cc5)CC4)cc3F)c12`, for which the inhibition at 1 µM in the test on BaF3 came to 23%; with HUVEC [1], 15.5%.

For the molecule `COCCNC(=O)c1sc2ncnc(Oc3ccc(NC(=O)C4(C(=O)Nc5ccc(F)cc5)CC4)cc3F)c2c1C`, the inhibition at 1 µM with BaF3 was 90.9%; with HUVEC [1] it was 68.9%. The molecule also returned an IC50 with HUVEC [2] of 139 nM.

Take `COCCCNC(=O)c1sc2ncnc(Oc3ccc(NC(=O)C4(C(=O)Nc5ccc(F)cc5)CC4)cc3F)c2c1C`: the results for the inhibition at 1 µM with BaF3 and in the test on HUVEC [1] were 88.6% and 33.3%, respectively.

`Cc1c(C(=O)O)sc2ncnc(Oc3ccc(NC(=O)C4(C(=O)Nc5ccc(F)cc5)CC4)cc3F)c12`: the inhibition at 1 µM is 2.13% in the test with BaF3 and 8.72% in the test on HUVEC [1].

For the molecule `Cc1c(C(=O)NCCS(C)(=O)=O)sc2ncnc(Oc3ccc(NC(=O)C4(C(=O)Nc5ccc(F)cc5)CC4)cc3F)c12`, the inhibition at 1 µM is 96% with BaF3 and 79.5% in the test with HUVEC [1]. In the test with HUVEC [2], this molecule gave an IC50 of 86 nM.

Take `CCOC(=O)c1sc2ncnc(Oc3ccc(NC(=O)C4(C(=O)Nc5ccc(F)cc5)CC4)cc3F)c2c1C`: the figures for the inhibition at 1 µM in the test on BaF3 and in the test on HUVEC [1] were 16.4% and 12.7%, respectively.

For `Cc1c(C(=O)NCCN2CCCC2)sc2ncnc(Oc3ccc(NC(=O)C4(C(=O)Nc5ccc(F)cc5)CC4)cc3F)c12`, the results for the inhibition at 1 µM with BaF3 and in the test with HUVEC [1] were 88.2% and 29.7%, respectively.

Consider `COC(=O)c1sc2ncnc(Oc3ccc(NC(=O)C4(C(=O)Nc5ccc(F)cc5)CC4)cc3F)c2c1C`, for which the inhibition at 1 µM in the test with BaF3 amounted to 18.1%; with HUVEC [1], 4.56%.

With `COc1cc2nccc(Oc3ccc(NC(=O)C4(C(=O)Nc5ccc(F)cc5)CC4)cc3)c2cc1OC` [CABOZANTINIB], the inhibition at 1 µM with BaF3 turned out to be 97.7%; in the test on HUVEC [1], 72.8%.

Take `Cc1c(C(=O)N2CCOCC2)sc2ncnc(Oc3ccc(NC(=O)C4(C(=O)Nc5ccc(F)cc5)CC4)cc3F)c12`: the inhibition at 1 µM with BaF3 came to 61.5%; in the test with HUVEC [1] it was 10.8%.

As to `Cc1c(C(=O)N2CCCC2)sc2ncnc(Oc3ccc(NC(=O)C4(C(=O)Nc5ccc(F)cc5)CC4)cc3F)c12`, the inhibition at 1 µM with BaF3 turned out to be 31.1%; in the test with HUVEC [1], 15.8%.

Regarding `Cc1c(C(=O)NC2CC2)sc2ncnc(Oc3ccc(NC(=O)C4(C(=O)Nc5ccc(F)cc5)CC4)cc3F)c12`, the inhibition at 1 µM turned out to be 26.6% in the test on BaF3 and 13.7% with HUVEC [1].

Regarding `Cc1c(C(=O)NCC#N)sc2ncnc(Oc3ccc(NC(=O)C4(C(=O)Nc5ccc(F)cc5)CC4)cc3F)c12`, the inhibition at 1 µM amounted to 92.6% in the test with BaF3 and 66.7% with HUVEC [1]. Further, in the test on HUVEC [2], half-maximal inhibition (IC50) was put at 123 nM.
